# Measurements as given in ChEMBL document CHEMBL1154352, “Toll-like receptor 7 selective synthetic oligoribonucleotide agonists: synthesis and structure-activity relationship studies” (J Med Chem, 2009).
# Active and inactive are the calls of the source. No cut-off for these calls is given here.
# How the values were obtained:
# [1] = Metabolic stability in human serum assessed as full length product remaining after 10 mins by HPLC; assay type: ADME, cell-free; conditions: read-out: Stability
# How it was run: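 About 0.5 A260 units compound in 1% human serum in PBS, 37 °C; aliquot taken at 10 min, analysed by anion-exchange HPLC for percent intact full-length product.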
# [2] = biological target: Toll-like receptor 3 (Homo sapiens) (UniProt O15455); assay: Activation of human TLR3 expressed in HEK293 assessed as induction of NF-kappaB activity reporter gene assay; assay type: cell-based
# Sequence of Toll-like receptor 3 (Homo sapiens) (O15455 whole entry): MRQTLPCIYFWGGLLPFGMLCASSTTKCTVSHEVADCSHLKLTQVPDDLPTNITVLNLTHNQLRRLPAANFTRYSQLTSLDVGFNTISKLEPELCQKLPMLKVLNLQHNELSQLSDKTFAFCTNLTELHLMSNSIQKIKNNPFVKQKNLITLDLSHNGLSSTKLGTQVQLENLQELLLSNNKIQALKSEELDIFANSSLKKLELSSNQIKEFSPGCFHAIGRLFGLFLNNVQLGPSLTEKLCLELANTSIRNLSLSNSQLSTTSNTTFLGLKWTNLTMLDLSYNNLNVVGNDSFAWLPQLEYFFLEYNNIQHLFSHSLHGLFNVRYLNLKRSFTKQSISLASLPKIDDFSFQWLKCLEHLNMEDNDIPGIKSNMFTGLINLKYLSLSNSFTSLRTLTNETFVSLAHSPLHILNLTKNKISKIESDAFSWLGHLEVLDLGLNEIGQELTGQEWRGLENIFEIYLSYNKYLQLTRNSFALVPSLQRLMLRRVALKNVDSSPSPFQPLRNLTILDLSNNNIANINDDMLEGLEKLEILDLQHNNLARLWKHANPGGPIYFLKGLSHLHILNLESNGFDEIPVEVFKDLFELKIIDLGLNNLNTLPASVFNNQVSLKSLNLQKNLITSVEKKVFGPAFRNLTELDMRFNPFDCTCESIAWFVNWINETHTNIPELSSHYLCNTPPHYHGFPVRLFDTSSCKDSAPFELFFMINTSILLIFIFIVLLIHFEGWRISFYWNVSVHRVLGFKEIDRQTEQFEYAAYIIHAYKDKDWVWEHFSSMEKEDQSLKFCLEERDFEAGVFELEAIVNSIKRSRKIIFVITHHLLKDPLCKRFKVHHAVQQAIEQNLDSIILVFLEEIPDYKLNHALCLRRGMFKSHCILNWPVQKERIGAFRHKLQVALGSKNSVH
# [3] = biological target: T1, Toll-like receptor 8 (Homo sapiens) (UniProt Q9NR97); assay: Activation of human TLR8 expressed in HEK293XL assessed as fold induction of NF-kappaB activity at 50 ug/ml after 18 hrs by reporter gene assay relative to control
# T1 sequence (whole entry): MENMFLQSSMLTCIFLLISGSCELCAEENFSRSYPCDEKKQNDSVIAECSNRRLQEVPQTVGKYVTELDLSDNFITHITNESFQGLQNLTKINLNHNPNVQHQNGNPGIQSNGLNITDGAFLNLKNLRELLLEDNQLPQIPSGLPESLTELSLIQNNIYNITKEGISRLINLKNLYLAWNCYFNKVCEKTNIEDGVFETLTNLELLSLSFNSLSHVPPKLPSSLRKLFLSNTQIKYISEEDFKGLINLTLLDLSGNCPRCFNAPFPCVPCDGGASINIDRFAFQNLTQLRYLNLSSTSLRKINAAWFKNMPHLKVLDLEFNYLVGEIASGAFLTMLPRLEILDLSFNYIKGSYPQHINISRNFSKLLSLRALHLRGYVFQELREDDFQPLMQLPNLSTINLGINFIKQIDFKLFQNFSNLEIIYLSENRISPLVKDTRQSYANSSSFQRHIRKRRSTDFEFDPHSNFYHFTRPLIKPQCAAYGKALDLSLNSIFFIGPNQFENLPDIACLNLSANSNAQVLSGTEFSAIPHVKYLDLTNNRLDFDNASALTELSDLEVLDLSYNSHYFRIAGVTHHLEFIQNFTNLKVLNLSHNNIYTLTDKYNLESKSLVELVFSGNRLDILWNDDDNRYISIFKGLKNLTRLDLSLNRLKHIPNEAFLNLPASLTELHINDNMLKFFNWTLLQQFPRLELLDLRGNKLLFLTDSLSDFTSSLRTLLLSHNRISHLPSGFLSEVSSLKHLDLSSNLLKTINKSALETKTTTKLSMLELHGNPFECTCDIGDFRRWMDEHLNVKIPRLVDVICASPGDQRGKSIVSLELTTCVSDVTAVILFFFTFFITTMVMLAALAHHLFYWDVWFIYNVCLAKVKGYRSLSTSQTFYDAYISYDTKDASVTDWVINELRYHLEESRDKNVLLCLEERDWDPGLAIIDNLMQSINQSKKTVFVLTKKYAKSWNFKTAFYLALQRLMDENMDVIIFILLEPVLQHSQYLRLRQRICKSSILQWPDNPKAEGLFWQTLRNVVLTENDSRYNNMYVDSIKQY
# How it was run: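 HEK293 cells stably expressing human TLR7 or TLR8, transiently transfected with SEAP reporter plasmid; medium replaced, SIMRA compounds added, 18 h incubation. Supernatant SEAP measured by QuantiBlue; expressed as fold increase in NF-κB activity over PBS control. Tabulated data at 50 μg/mL, representative of three independent experiments.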
# Homo sapiens = organism: Homo sapiens; assay: Ratio of human TLR7 activity to human TLR8 activity
# How it was run: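 TLR7/TLR8 ratio computed from fold NF-κB (SEAP reporter) activation in HEK293 cells stably expressing human TLR7 versus TLR8, compounds at 50 μg/mL, 18 h exposure; representative of three independent experiments.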
# Splenocyte [4] = assay: Immunomodulatory activity in C57BL/6 mouse splenocytes bearing TLR7 receptor assessed as IL12 release at 100 ug/ml after 24 hrs by ELISA; assay type: functional, cell-based
# How it was run: (§1)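 C57BL/6 splenocytes in RPMI 1640 with 10% FBS, penicillin/streptomycin, 2 mM L-glutamine, plated at 5 × 10^6 cells/mL; compounds in PBS added, 37 °C for 24 h. Supernatant IL-12 and IL-6 by ELISA; representative of three independent experiments.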
# Splenocyte [5] = assay: Immunomodulatory activity in C57BL/6 mouse splenocytes bearing TLR7 receptor assessed as IL6 release at 100 ug/ml after 24 hrs by ELISA; assay type: functional, cell-based; how it was run: as §1
Compound,remaining at 10 min [1],Activity [2],fold change (FC) [3],Ratio (Homo sapiens),Activity (Splenocyte [4]),Activity (Splenocyte [5])
Nc1ccn([C@@H]2O[C@H](COP(=O)(S)O[C@H]3[C@@H](O)[C@H](n4cnc5c(N)ncnc54)O[C@@H]3CO)[C@@H](OP(=O)(S)OC[C@H]3O[C@@H](n4ccc(=O)[nH]c4=O)[C@H](O)[C@@H]3OP(=O)(S)OC[C@H]3O[C@@H](n4ccc5c(=O)[nH]c(N)nc54)[C@H](O)[C@@H]3OP(=O)(S)OC[C@H]3O[C@@H](n4cnc5c(N)ncnc54)[C@H](O)[C@@H]3OP(=O)(S)OC[C@H]3O[C@@H](n4ccc5c(=O)[nH]c(N)nc54)[C@H](O)[C@@H]3OP(=O)(S)OC[C@H]3O[C@@H](n4cnc5c(N)ncnc54)[C@H](O)[C@@H]3OP(=O)(S)OC[C@H]3O[C@@H](n4ccc5c(=O)[nH]c(N)nc54)[C@H](O)[C@@H]3OP(=O)(S)OC[C@H]3O[C@@H](n4ccc(N)nc4=O)[C@H](O)[C@@H]3OP(=O)(S)OC[C@H]3O[C@@H](n4ccc(=O)[nH]c4=O)[C@H](O)[C@@H]3OP(=O)(S)OC[C@H]3O[C@@H](n4ccc(=O)[nH]c4=O)[C@H](O)[C@@H]3OP(=O)(S)OCC(O)COP(=O)(S)O[C@H]3[C@@H](O)[C@H](n4ccc(=O)[nH]c4=O)O[C@@H]3COP(=O)(S)O[C@H]3[C@@H](O)[C@H](n4ccc(=O)[nH]c4=O)O[C@@H]3COP(=O)(S)O[C@H]3[C@@H](O)[C@H](n4ccc(N)nc4=O)O[C@@H]3COP(=O)(S)O[C@H]3[C@@H](O)[C@H](n4ccc5c(=O)[nH]c(N)nc54)O[C@@H]3COP(=O)(S)O[C@H]3[C@@H](O)[C@H](n4cnc5c(N)ncnc54)O[C@@H]3COP(=O)(S)O[C@H]3[C@@H](O)[C@H](n4ccc5c(=O)[nH]c(N)nc54)O[C@@H]3COP(=O)(S)O[C@H]3[C@@H](O)[C@H](n4cnc5c(N)nc(N)nc54)O[C@@H]3COP(=O)(S)O[C@H]3[C@@H](O)[C@H](n4ccc5c(=O)[nH]c(N)nc54)O[C@@H]3COP(=O)(S)O[C@H]3[C@@H](O)[C@H](n4ccc(=O)[nH]c4=O)O[C@@H]3COP(=O)(S)O[C@H]3[C@@H](O)[C@H](n4ccc(N)nc4=O)O[C@@H]3COP(=O)(S)O[C@H]3[C@@H](O)[C@H](n4cnc5c(N)ncnc54)O[C@@H]3CO)[C@H]2O)c(=O)n1 (stereo partly drawn),79%,inactive,2.4,7,Active,Active
Nc1ccn([C@@H]2O[C@H](COP(=O)(S)O[C@H]3[C@@H](O)[C@H](n4cnc5c(N)ncnc54)O[C@@H]3CO)[C@@H](OP(=O)(S)OC[C@H]3O[C@@H](n4ccc(=O)[nH]c4=O)[C@H](O)[C@@H]3OP(=O)(S)OC[C@H]3O[C@@H](n4ccc(=O)[nH]c4=O)[C@H](O)[C@@H]3OP(=O)(S)OC[C@H]3O[C@@H](n4ccc5c(=O)[nH]c(N)nc54)[C@H](O)[C@@H]3OP(=O)(S)OC[C@H]3O[C@@H](n4cnc5c(N)ncnc54)[C@H](O)[C@@H]3OP(=O)(S)OC[C@H]3O[C@@H](n4ccc(N)nc4=O)[C@H](O)[C@@H]3OP(=O)(S)OC[C@H]3O[C@@H](n4ccc(=O)[nH]c4=O)[C@H](O)[C@@H]3OP(=O)(S)OC[C@H]3O[C@@H](n4ccc(=O)[nH]c4=O)[C@H](O)[C@@H]3OP(=O)(S)OC[C@H]3O[C@@H](n4ccc5c(=O)[nH]c(N)nc54)[C@H](O)[C@@H]3OP(=O)(S)OC[C@H]3O[C@@H](n4cnc5c(N)ncnc54)[C@H](O)[C@@H]3OP(=O)(S)OCC(O)COP(=O)(S)O[C@H]3[C@@H](O)[C@H](n4cnc5c(N)ncnc54)O[C@@H]3COP(=O)(S)O[C@H]3[C@@H](O)[C@H](n4ccc5c(=O)[nH]c(N)nc54)O[C@@H]3COP(=O)(S)O[C@H]3[C@@H](O)[C@H](n4ccc(=O)[nH]c4=O)O[C@@H]3COP(=O)(S)O[C@H]3[C@@H](O)[C@H](n4ccc(=O)[nH]c4=O)O[C@@H]3COP(=O)(S)O[C@H]3[C@@H](O)[C@H](n4ccc(N)nc4=O)O[C@@H]3COP(=O)(S)O[C@H]3[C@@H](O)[C@H](n4cnc5c(N)ncnc54)O[C@@H]3COP(=O)(S)O[C@H]3[C@@H](O)[C@H](n4ccc5c(=O)[nH]c(N)nc54)O[C@@H]3COP(=O)(S)O[C@H]3[C@@H](O)[C@H](n4ccc(=O)[nH]c4=O)O[C@@H]3COP(=O)(S)O[C@H]3[C@@H](O)[C@H](n4ccc(=O)[nH]c4=O)O[C@@H]3COP(=O)(S)O[C@H]3[C@@H](O)[C@H](n4ccc(N)nc4=O)O[C@@H]3COP(=O)(S)O[C@H]3[C@@H](O)[C@H](n4cnc5c(N)ncnc54)O[C@@H]3CO)[C@H]2O)c(=O)n1 (stereo partly drawn),87%,inactive,1.4,6.5,Active,Active
Nc1ccn([C@@H]2O[C@H](COP(=O)(S)O[C@H]3[C@@H](O)[C@H](n4ccc(N)nc4=O)O[C@@H]3COP(=O)(S)O[C@H]3[C@@H](O)[C@H](n4cnc5c(N)ncnc54)O[C@@H]3COP(=O)(S)O[C@H]3[C@@H](O)[C@H](n4ccc5c(=O)[nH]c(N)nc54)O[C@@H]3COP(=O)(S)O[C@H]3[C@@H](O)[C@H](n4ccc(=O)[nH]c4=O)O[C@@H]3COP(=O)(S)O[C@H]3[C@@H](O)[C@H](n4ccc(=O)[nH]c4=O)O[C@@H]3COP(=O)(S)O[C@H]3[C@@H](O)[C@H](n4ccc(N)nc4=O)O[C@@H]3COP(=O)(S)O[C@H]3[C@@H](O)[C@H](n4cnc5c(N)ncnc54)O[C@@H]3CO)[C@@H](OP(=O)(S)OC[C@H]3O[C@@H](n4ccc(=O)[nH]c4=O)[C@H](O)[C@@H]3OP(=O)(S)OC[C@H]3O[C@@H](n4ccc(=O)[nH]c4=O)[C@H](O)[C@@H]3OP(=O)(S)OC[C@H]3O[C@@H](n4ccc(=O)[nH]c4=O)[C@H](O)[C@@H]3OP(=O)(S)OCC(O)COP(=O)(S)O[C@H]3[C@@H](O)[C@H](n4ccc(=O)[nH]c4=O)O[C@@H]3COP(=O)(S)O[C@H]3[C@@H](O)[C@H](n4ccc(=O)[nH]c4=O)O[C@@H]3COP(=O)(S)O[C@H]3[C@@H](O)[C@H](n4ccc(=O)[nH]c4=O)O[C@@H]3COP(=O)(S)O[C@H]3[C@@H](O)[C@H](n4ccc(N)nc4=O)O[C@@H]3COP(=O)(S)O[C@H]3[C@@H](O)[C@H](n4ccc(N)nc4=O)O[C@@H]3COP(=O)(S)O[C@H]3[C@@H](O)[C@H](n4cnc5c(N)ncnc54)O[C@@H]3COP(=O)(S)O[C@H]3[C@@H](O)[C@H](n4ccc5c(=O)[nH]c(N)nc54)O[C@@H]3COP(=O)(S)O[C@H]3[C@@H](O)[C@H](n4ccc(=O)[nH]c4=O)O[C@@H]3COP(=O)(S)O[C@H]3[C@@H](O)[C@H](n4ccc(=O)[nH]c4=O)O[C@@H]3COP(=O)(S)O[C@H]3[C@@H](O)[C@H](n4ccc(N)nc4=O)O[C@@H]3COP(=O)(S)O[C@H]3[C@@H](O)[C@H](n4cnc5c(N)ncnc54)O[C@@H]3CO)[C@H]2O)c(=O)n1 (stereo partly drawn),72%,inactive,1.8,12.9,Active,Active
